This is an account of results in ChEMBL document CHEMBL3593173, “Discovery of novel N-(5-(tert-butyl)isoxazol-3-yl)-N'-phenylurea analogs as potent FLT3 inhibitors and evaluation of their activity against acute myeloid leukemia in vitro and in vivo” (Bioorg Med Chem, 2015).

What is called IC50 is the midpoint of a concentration-inhibition curve. For orientation: solubility means how much of the substance goes into solution per volume. Low readings indicate little dissolved substance, high ones much dissolved substance. For orientation: CL/F means clearance divided by bioavailability, as obtained after extravascular dosing.

The subject of series [1] is MV4-11. In words: Cytotoxicity against human MV4-11 cells incubated for 72 hrs by MTT assay. Type of series: functional, cell-based. As to conditions: MV4-11, 72 h. Put shortly: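 Leukemia cells were grown with 10% FBS at 37 °C in 5% CO₂; MV4-11 was kept in IMDM. Cells were seeded at 1–4 × 10⁴ per well, and an equal volume of medium containing increasing inhibitor concentrations was added. MTT was added for 2–4 h, formazan was dissolved in DMSO, and OD was read at 570 nm to derive IC50.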

Series [2] in a line: Solubility in EtOH solution. The series is classed as physicochemical.
Series [3] in a line: Clearance in Sprague-Dawley rat at 30 mg/kg, po after 15 mins to 24 hrs by HPLC method. Type of series: ADME, organism-based. As to conditions: in vivo. Put shortly: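 Sprague–Dawley rats (n = 3) fasted overnight, then given a single 30 mg/kg oral gavage dose in 25% PEG400, 5% DMSO and 70% distilled water. Heparinized blood was drawn at 15 min, 30 min, 1, 2, 4, 6, 12 and 24 h, and plasma was separated by centrifugation. Plasma levels were measured by liquid–liquid extraction and HPLC.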

Series [4] can be described thus: Growth inhibition of human A875 cells incubated for 72 hrs by MTT assay. Type of series: functional, cell-based. As to conditions: A875, 72 h. Put shortly:
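Non-leukemia lines were grown in RPMI 1640 or DMEM with 10% FBS at 37 °C in 5% CO₂. Cells were seeded at 2–5 × 10³ per well and incubated 24 h, then treated with diluted inhibitors for 72 h. MTT was added for 2–4 h, formazan was dissolved in DMSO, and OD was read at 570 nm to derive IC50.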

Series [5] relates to MV4-11. In words: Effect on FLT3 protein expression in human MV4-11 cells at 1 to 100 nM incubated for 2 hrs by Western blotting method. Type of series: cell-based. As to conditions: mv4-11, 2 h, 0.1 µM. A digest of the protocol: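 MV4-11 cells were treated with increasing concentrations for 2 h at 37 °C, washed in ice-cold PBS and lysed in RIPA buffer with 1% protease cocktail. Lysates were cleared at 13,000 rpm for 15 min at 4 °C, run on 5–10% polyacrylamide gels and transferred to PVDF. Blots were probed with anti-FLT3, anti-p-FLT3 and anti-β-actin, then an HRP secondary antibody.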
(In general: A western blot detects proteins with antibodies after separation by electrophoresis.)

The subject of series [6] is MV4-11. As to the kind of experiment: Induction of apoptosis in human MV4-11 cells incubated for 48 hrs by Annexin V-FITC labeling based flow cytometry. The series is classed as functional, cell-based.
The test system of series [7] is MV4-11. In words: Induction of apoptosis in human MV4-11 cells assessed as viable cells at 1 nM incubated for 48 hrs by Annexin V-FITC labeling based flow cytometry (reference value: 86.1%). The series is classed as functional. As to conditions: MV4-11, 48 h, read-out: Activity. (In flow cytometry, cells or beads pass a laser one at a time.)
Series [8] concerns MV4-11. In words: Induction of apoptosis in human MV4-11 cells assessed as early apoptotic cells level at 1 nM incubated for 48 hrs by Annexin V-FITC labeling based flow cytometry (reference value: 3.54%). The series is classed as functional.
In series [9] the test system is MV4-11. In words: Induction of apoptosis in human MV4-11 cells assessed as necrotic cells level at 1 nM incubated for 48 hrs by Annexin V-FITC labeling based flow cytometry (reference value: 3.76%). Type of series: functional.
In series [10] the test system is MV4-11. As to the kind of experiment: Induction of apoptosis in human MV4-11 cells assessed as necrotic cells level at 10 nM incubated for 48 hrs by Annexin V-FITC labeling based flow cytometry (reference value: 3.76%). The series is classed as functional.
The test system of series [11] is MV4-11. As to the kind of experiment: Induction of apoptosis in human MV4-11 cells assessed as early apoptotic cells level at 100 nM incubated for 48 hrs by Annexin V-FITC labeling based flow cytometry (reference value: 3.54%). The series is classed as functional.
The test system of series [12] is MV4-11. In words: Induction of apoptosis in human MV4-11 cells assessed as late apoptotic cells level at 100 nM incubated for 48 hrs by Annexin V-FITC labeling based flow cytometry (reference value: 6.61%). The series is classed as functional.
In series [13] the test system is MV4-11. In words: Antitumor activity against FLT3-ITD bearing human MV4-11 cells xenografted in NOD-SCID mouse assessed as induction of complete tumor regression at 60 mg/kg/day, po. Type of series: functional, organism-based. A digest of the protocol: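 MV4-11 cells in exponential growth were washed three times in serum-free medium, resuspended at 1 × 10⁸ cells/mL and injected subcutaneously into NOD-SCID mice aged 5–6 weeks. At 100–200 mm³, tumors were randomized into 4 groups of 6. Dosing was 10, 30 or 60 mg/kg/d, or vehicle (25% PEG400 plus 5% DMSO in water), by oral gavage once daily. Tumor volume was measured every 3 days, and body weight and toxicity signs were monitored.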

Each structure is given as a SMILES string. In brackets after ≈: the same amount, converted by molar mass. Activity calls are given as the source filed them. The calls are words filed in the database; no cut-off is given here. Some results are limits rather than exact numbers.

Regarding `COc1ccn2cc(-c3ccc(NC(=O)Nc4cc(C(C)(C)C)on4)cc3)nc2c1`, the figures for the IC50 in series [1] and in [4] were 2.84 nM and above 20000 nM, respectively. In [2], the solubility stood at 3150 µg/mL (≈ 7.77 mM). In [3], this compound showed a CL/F of 33.5 mL/min/kg. The Activity entry in [5] is “Non-toxic”; in series [6], “Dose-dependent effect”; in series [8], 3.86%; in [9] it was 5.34%; in [10] it was 10.8%; in series [11] it was 6.88%. Further, the Activity in [12] is recorded as 23%. For the same compound, the viability at 0.001 µM in series [7] amounted to 78.7%. The outcome in series [13] was Active.
